From ChEMBL document CHEMBL1177710, “Structure-based drug design and optimization of mannoside bacterial FimH antagonists” (J Med Chem, 2010)

Columns and labels:
Escherichia coli [1] = assay: Inhibition of Escherichia coli FimH-mediated hemagglutinination of guinea pig red blood cells assessed as drug level required for > 90% inhibition of hemagglutinination
[2] = Displacement of 5(6)-FAM-mannoside from Escherichia coli FimH by fluorescence polarization assay
Escherichia coli [3] = assay: Ratio of alpha-D-heptylmannoside to compound inhibitory activity against Escherichia coli FimH-mediated hemagglutinination of guinea pig red blood cells
[4] = Binding affinity to Escherichia coli FimH by fluorescence polarization assay
Procedure, shortened: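 Competitive fluorescence polarization/anisotropy assay. Compounds from 10 mM DMSO stocks were 2-fold serially diluted to 11 final concentrations of 0–10 μM, in duplicate plates. Mix: 200 nM FimH, 20 nM 5(6)-FAM-labelled mannoside tracer, 50 mM Tris, 100 mM NaCl, 1 mM EDTA, 5 μg BSA, 5 mM BME. Anisotropy was averaged over 100 readings/well and fitted to a one-site competition curve, with a mannoside positive control.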

[5] = Binding affinity to Escherichia coli FimH by surface plasmon resonance assay
Escherichia coli [6] = assay: Selectivity ratio of inhibition of Escherichia coli FimH-mediated hemagglutinination of guinea pig red blood cells to EC50 for Escherichia coli FimH

SMILES	Activity (Escherichia coli [1]) [µM]	EC50 [2] [nM]	other results
N#Cc1cccc(O[C@H]2O[C@H](CO)[C@@H](O)[C@H](O)[C@@H]2O)c1	23	162	–
O=C(c1ccccc1)c1cccc(O[C@H]2O[C@H](CO)[C@@H](O)[C@H](O)[C@@H]2O)c1	8	–	–
COC(=O)c1ccc(-c2ccc(O[C@H]3O[C@H](CO)[C@@H](O)[C@H](O)[C@@H]3O)cc2)cc1	4	59	–
COC(=O)c1cc2cc(O[C@H]3O[C@H](CO)[C@@H](O)[C@H](O)[C@@H]3O)ccc2s1	2	–	–
CNS(=O)(=O)c1ccccc1-c1ccc(O[C@H]2O[C@H](CO)[C@@H](O)[C@H](O)[C@@H]2O)cc1	4	–	–
COC(=O)c1cccc(O[C@H]2O[C@H](CO)[C@@H](O)[C@H](O)[C@@H]2O)c1	6	84	–
COC(=O)c1cc2ccc(O[C@H]3O[C@H](CO)[C@@H](O)[C@H](O)[C@@H]3O)cc2s1	2	–	–
O=C(NCCOCCOCCNC(=O)c1cccc(-c2ccc(O[C@H]3O[C@H](CO)[C@@H](O)[C@H](O)[C@@H]3O)cc2)c1)c1cccc(-c2ccc(O[C@H]3O[C@H](CO)[C@@H](O)[C@H](O)[C@@H]3O)cc2)c1	–	–	Ratio (Escherichia coli [3]): 8
OC[C@H]1O[C@H](Oc2ccccc2Cl)[C@@H](O)[C@@H](O)[C@@H]1O	4	–	–
CS(=O)(=O)Nc1cccc(-c2ccc(O[C@H]3O[C@H](CO)[C@@H](O)[C@H](O)[C@@H]3O)cc2)c1	2	97	–
CNS(=O)(=O)c1cccc(-c2ccc(O[C@H]3O[C@H](CO)[C@@H](O)[C@H](O)[C@@H]3O)cc2)c1	1	–	–
N#Cc1ccc(O[C@H]2O[C@H](CO)[C@@H](O)[C@H](O)[C@@H]2O)cc1	30	–	–
N#Cc1ccccc1-c1ccc(O[C@H]2O[C@H](CO)[C@@H](O)[C@H](O)[C@@H]2O)cc1	2	–	–
O=C(O)c1cc(C(=O)NCCCCO[C@H]2O[C@H](CO)[C@@H](O)[C@H](O)[C@@H]2O)cc(-c2c3ccc(=O)cc-3oc3cc(O)ccc23)c1	125	–	Kd [4]: 170 nM
O=[N+]([O-])c1cccc(O[C@H]2O[C@H](CO)[C@@H](O)[C@H](O)[C@@H]2O)c1	16	–	–
NC(=O)c1cccc(O[C@H]2O[C@H](CO)[C@@H](O)[C@H](O)[C@@H]2O)c1	16	–	–
OC[C@H]1O[C@H](Oc2ccc(-c3cccc(O)c3)cc2)[C@@H](O)[C@@H](O)[C@@H]1O	4	–	–
COc1cccc(-c2ccc(O[C@H]3O[C@H](CO)[C@@H](O)[C@H](O)[C@@H]3O)cc2)c1	1.5	–	–
NC(=O)c1ccccc1-c1ccc(O[C@H]2O[C@H](CO)[C@@H](O)[C@H](O)[C@@H]2O)cc1	6	–	–
CC(=O)Oc1cccc(O[C@H]2O[C@H](CO)[C@@H](O)[C@H](O)[C@@H]2O)c1	16	–	–
NC(=O)c1ccc(O[C@H]2O[C@H](CO)[C@@H](O)[C@H](O)[C@@H]2O)cc1	15	–	–

SMILES	Activity (Escherichia coli [1]) [µM]	EC50 [2] [nM]	other results
OC[C@H]1O[C@H](OCc2ccccc2)[C@@H](O)[C@@H](O)[C@@H]1O	–	187	–
CCCCO[C@H]1O[C@H](CO)[C@@H](O)[C@H](O)[C@@H]1O [BUTYLALPHAMAN]	125	245	Kd [5]: 151 nM
Cc1ccc(O[C@H]2O[C@H](CO)[C@@H](O)[C@H](O)[C@@H]2O)cc1	8	–	–
COC(=O)c1cc(O[C@H]2O[C@H](CO)[C@@H](O)[C@H](O)[C@@H]2O)cc(C(=O)OC)c1	2	91	–
O=C1Cc2cc(O[C@H]3O[C@H](CO)[C@@H](O)[C@H](O)[C@@H]3O)ccc2O1	8	–	–
NC(=O)c1cccc(-c2ccc(O[C@H]3O[C@H](CO)[C@@H](O)[C@H](O)[C@@H]3O)cc2)c1	2	78	–
CC(=O)Nc1cccc(O[C@H]2O[C@H](CO)[C@@H](O)[C@H](O)[C@@H]2O)c1	12	160	–
CNC(=O)c1cccc(-c2ccc(O[C@H]3O[C@H](CO)[C@@H](O)[C@H](O)[C@@H]3O)cc2)c1	1	75	–
CC(=O)Nc1ccc(O[C@H]2O[C@H](CO)[C@@H](O)[C@H](O)[C@@H]2O)cc1	8	122	–
OC[C@H]1O[C@H](Oc2ccc(-c3cccnc3)cc2)[C@@H](O)[C@@H](O)[C@@H]1O	2	–	–
O=c1[nH]c2ccc(O[C@H]3O[C@H](CO)[C@@H](O)[C@H](O)[C@@H]3O)cc2o1	4	–	–
N#Cc1cccc(-c2ccc(O[C@H]3O[C@H](CO)[C@@H](O)[C@H](O)[C@@H]3O)cc2)c1	1	–	–
OCc1ccccc1-c1ccc(O[C@H]2O[C@H](CO)[C@@H](O)[C@H](O)[C@@H]2O)cc1	16	–	–
OCc1cccc(-c2ccc(O[C@H]3O[C@H](CO)[C@@H](O)[C@H](O)[C@@H]3O)cc2)c1	3	–	–
O=C(O)c1cccc(O[C@H]2O[C@H](CO)[C@@H](O)[C@H](O)[C@@H]2O)c1	60	–	–
N#Cc1ccc(-c2ccc(O[C@H]3O[C@H](CO)[C@@H](O)[C@H](O)[C@@H]3O)cc2)cc1	8	–	–
CNC(=O)c1cc(C(=O)NC)cc(-c2ccc(O[C@H]3O[C@H](CO)[C@@H](O)[C@H](O)[C@@H]3O)cc2)c1	0.37	87	Selectivity ratio (Escherichia coli [6]): 4
OC[C@H]1O[C@H](Oc2ccc(Cl)cc2)[C@@H](O)[C@@H](O)[C@@H]1O	32	–	–
COC(=O)c1ccc(-c2cccc(O[C@H]3O[C@H](CO)[C@@H](O)[C@H](O)[C@@H]3O)c2)cc1	6	–	–
COC(=O)c1cccc(-c2ccc(O[C@H]3O[C@H](CO)[C@@H](O)[C@H](O)[C@@H]3O)cc2)c1	1	52	–
O=[N+]([O-])c1ccc(-c2ccc(O[C@H]3O[C@H](CO)[C@@H](O)[C@H](O)[C@@H]3O)cc2)cc1	2	–	–

SMILES	Activity (Escherichia coli [1]) [µM]	EC50 [2] [nM]	other results
CC(=O)Nc1ccccc1O[C@H]1O[C@H](CO)[C@@H](O)[C@H](O)[C@@H]1O	125	–	–
CS(=O)(=O)Nc1ccccc1-c1ccc(O[C@H]2O[C@H](CO)[C@@H](O)[C@H](O)[C@@H]2O)cc1	12	–	–
COc1ccc(O[C@H]2O[C@H](CO)[C@@H](O)[C@H](O)[C@@H]2O)cc1	8	–	–
OC[C@H]1O[C@H](Oc2ccc(-c3ccccc3O)cc2)[C@@H](O)[C@@H](O)[C@@H]1O	8	–	–
OC[C@H]1O[C@H](Oc2ccc3ccccc3c2)[C@@H](O)[C@@H](O)[C@@H]1O	6	–	–
O=[N+]([O-])c1ccc(O[C@H]2O[C@H](CO)[C@@H](O)[C@H](O)[C@@H]2O)cc1	31	–	–
N#Cc1ccccc1O[C@H]1O[C@H](CO)[C@@H](O)[C@H](O)[C@@H]1O	6	–	–
O=C(NCCOCCNC(=O)c1cccc(-c2ccc(O[C@H]3O[C@H](CO)[C@@H](O)[C@H](O)[C@@H]3O)cc2)c1)c1cccc(-c2ccc(O[C@H]3O[C@H](CO)[C@@H](O)[C@H](O)[C@@H]3O)cc2)c1	0.75	–	–
CCCCCCCO[C@H]1O[C@H](CO)[C@@H](O)[C@H](O)[C@@H]1O	15	89	Kd [5]: 5 nM
COC(=O)c1ccc(O[C@H]2O[C@H](CO)[C@@H](O)[C@H](O)[C@@H]2O)cc1	8	64	–
OCc1ccc(-c2ccc(O[C@H]3O[C@H](CO)[C@@H](O)[C@H](O)[C@@H]3O)cc2)cc1	6	–	–
COC(=O)Cc1ccc(O[C@H]2O[C@H](CO)[C@@H](O)[C@H](O)[C@@H]2O)cc1	30	–	–
OC[C@H]1O[C@H](Oc2ccccc2)[C@@H](O)[C@@H](O)[C@@H]1O	30	114	–
CC(=O)Nc1cccc(-c2ccc(O[C@H]3O[C@H](CO)[C@@H](O)[C@H](O)[C@@H]3O)cc2)c1	2	70	–
O=C(O)c1cc(C(=O)O)cc(-c2ccc(O[C@H]3O[C@H](CO)[C@@H](O)[C@H](O)[C@@H]3O)cc2)c1	2	–	–
OC[C@H]1O[C@H](Oc2ccc(-c3ccncc3)cc2)[C@@H](O)[C@@H](O)[C@@H]1O	2	–	–
COC(=O)c1cc(C(=O)OC)cc(-c2ccc(O[C@H]3O[C@H](CO)[C@@H](O)[C@H](O)[C@@H]3O)cc2)c1	0.15	77	Selectivity ratio (Escherichia coli [6]): 2
OC[C@H]1O[C@H](Oc2cccc(Cl)c2)[C@@H](O)[C@@H](O)[C@@H]1O	8	–	–
O=C(O)c1cccc(-c2ccc(O[C@H]3O[C@H](CO)[C@@H](O)[C@H](O)[C@@H]3O)cc2)c1	4	99	–
